This is an account of results in ChEMBL document CHEMBL1135248, “Synthesis and evaluation of pseudopeptide analogues of a specific CXCR4 inhibitor, T140: the insertion of an (E)-alkene dipeptide isostere into the betaII'-turn moiety” (Bioorg Med Chem Lett, 2002).

In one test the test system is MT4. Put plainly: Anti-HIV activity based on the protection against HIV-induced cytopathogenicity in MT-4 cells using MTT method. The class given is functional, cell-based, Homo sapiens. The following applies: mt4. Summed up:
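MT-4 cells challenged with the X4 strain HIV-1 IIIB. Protection from virus-induced cytopathogenicity was read by the MTT method, and EC50 was derived. Values are the mean of at least three experiments.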
(Cytopathic effects are the visible damage that an infection or toxin causes in cultured cells.)

Test [1] has as its target T1, C-X-C chemokine receptor type 4 (Homo sapiens, UniProt P61073). Put plainly: (§1) Inhibitory activity based on the inhibition of [Ca2+] mobilization induced by human SDF-1alpha stimulation through CXCR4. In a few lines: (§2)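 CHO cells transfected with CXCR4 were loaded with Fura-2-AM for 1–2 h and then pretreated with analogue. Recombinant human SDF-1α was added 3 min later. [Ca2+]i rise was measured spectrofluorometrically by a modified Fura-2 method, and IC50 was derived from inhibition of mobilization. Values are the mean of two experiments.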

For test [2], the target named is T1, C-X-C chemokine receptor type 4. Described as §1. Summed up:
as §2
The source holds these as a separate data set.

For test [3] the target is unchanged. Put plainly: (§3) Inhibitory activity based on the inhibition of [Ca2+] mobilization induced by human SDF-1alpha stimulation through C-X-C chemokine receptor type 4. Summed up: as §2
Test [4] has the same target. Described as §3. In a few lines: as §2
The source holds these as a separate data set.

As a reminder, the EC50 is the concentration at which the effect is half-maximal. Low values mean a more potent agent, high ones a less potent agent. The IC50 is the concentration at which inhibition is half-maximal.

Several values for one entry are separate records, joined by “and”; a condition that tells them apart may be missing. Identical values can stand only once.

T1 sequence (P61073 whole entry): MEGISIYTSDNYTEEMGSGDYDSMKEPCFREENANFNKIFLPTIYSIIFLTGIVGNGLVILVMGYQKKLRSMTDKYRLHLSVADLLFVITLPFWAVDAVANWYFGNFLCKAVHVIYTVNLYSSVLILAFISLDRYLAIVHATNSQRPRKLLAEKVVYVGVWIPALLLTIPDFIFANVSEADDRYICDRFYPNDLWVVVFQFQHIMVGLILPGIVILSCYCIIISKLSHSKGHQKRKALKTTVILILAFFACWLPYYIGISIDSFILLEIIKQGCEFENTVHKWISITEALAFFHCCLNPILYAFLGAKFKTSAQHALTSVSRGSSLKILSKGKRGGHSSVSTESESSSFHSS

Regarding `C[C@H]1/C=C\[C@@H](CCCCN)NC(=O)[C@H](CCCCN)NC(=O)[C@H](CCCN=C(N)N)NC(=O)[C@H](Cc2ccc(O)cc2)NC(=O)[C@@H](NC(=O)[C@H](Cc2ccc3ccccc3c2)NC(=O)[C@H](CCCN=C(N)N)NC(=O)[C@@H](N)CCCN=C(N)N)CSSC[C@@H](C(=O)N[C@@H](CCCN=C(N)N)C(N)=O)NC(=O)[C@H](CCCNC(N)=O)NC(=O)[C@H](CCCN=C(N)N)NC(=O)[C@H](Cc2ccc(O)cc2)NC1=O`, the concentration for a half-maximal effect (EC50) in the test on MT4 is 4.7 nM and 1.9 nM. Moreover, the concentration for half-maximal inhibition (IC50) in test [1] was determined as 5 nM; in test [2] it was 10 nM.

On to `C[C@H]1/C=C\[C@@H](CCCCN)NC(=O)[C@H](CCCCN)NC(=O)[C@H](CCCNC(=N)N)NC(=O)[C@H](Cc2ccc(O)cc2)NC(=O)[C@@H](NC(=O)[C@H](Cc2c[nH]c3ccccc23)NC(=O)[C@H](CCCNC(=N)N)NC(=O)[C@@H](N)CCCN=C(N)N)CSSC[C@@H](C(=O)N[C@@H](CCCNC(=N)N)C(=O)O)NC(=O)[C@H](CCCNC(N)=O)NC(=O)[C@H](CCCNC(=N)N)NC(=O)[C@H](Cc2ccc(O)cc2)NC1=O`, for which the IC50 in test [3] stood at 30 nM; in test [4] it was 27 nM.
